Experimental findings from ChEMBL document CHEMBL2331364, “A synthetic dolastatin 10 analogue suppresses microtubule dynamics, inhibits cell proliferation, and induces apoptotic cell death” (J Med Chem, 2013) are described below.

The nature of experiment [1]: Inhibition of goat brain tubulin polymerization incubated for 20 mins prior to GTP addition measured for 30 mins by 90 degree light scattering-based fluorescence spectrophotometric method. More on the design: species or system Capra hircus. A digest of the protocol:
(§1)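 Goat brain tubulin (10 μM) was preincubated with compound (5 μM; or 1, 5, 7, 10 μM) in 1 M monosodium glutamate, 3 mM MgCl2, 1 mM EGTA, 25 mM Pipes pH 6.8 on ice for 20 min. GTP (1 mM) was then added and assembly followed by 90° light scattering at 400 nm for 30 min at 37 °C. Experiment run twice.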

The species named for experiment [2] is Capra hircus. The settings on record: 3 uM.
Experiment [3] has as its system HeLa. The experiment can be described thus: Antiproliferative activity against human HeLa cells assessed as median dose after 24 hrs. Type of experiment: functional. An outline of the steps:
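HeLa cells treated for 24 h with each agent alone and in combinations. The median dose (Dm) was taken from the median dose plot, and combination index was computed as CI = (D)1/(Dx)1 + (D)2/(Dx)2.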

For experiment [4], the species on record is Capra hircus. The experiment is described as follows: Inhibition of goat brain tubulin polymerization at 5 uM incubated for 20 mins prior to GTP addition measured for 30 mins by 90 degree light scattering-based fluorescence spectrophotometric method. A digest of the protocol: as §1
Experiment [5] deals with HeLa. The experiment is described as follows: Cytotoxicity against human HeLa cells after 24 to 48 hrs by trypan blue assay. Type of experiment: functional, cell-based. A digest of the protocol: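 Cells were seeded at 1 × 10^5 cells/mL, grown 24 h at 37 °C in 5% CO2, then given vehicle (0.1% DMSO) or 1–80 nM for a further 24 or 48 h. Attached plus floating cells were counted after trypan blue staining. Percent inhibition was plotted against concentration to give IC50. Average of three independent experiments.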

The test system of experiment [6] is SK-N-SH. The experiment can be described thus: Cytotoxicity against human SK-N-SH cells assessed as cell death at 50 uM after 72 hrs by MTT assay. Type of experiment: functional. Background: Tetrazolium assays rely on reduction of a dye to a coloured formazan, in cell work by metabolically active cells.
Experiment [7] deals with SK-N-SH. The experiment can be described thus: Cytotoxicity against human SK-N-SH cells assessed as cell death at 80 uM after 72 hrs by MTT assay. Type of experiment: functional.
In experiment [8] the test system is HeLa. The experiment can be described thus: Inhibition of mitosis in human HeLa cells assessed as mitotic index at 200 nM after 48 hrs by Hoechst 33258 DNA staining assay (reference value: 4 +/- 0.2 %). Type of experiment: functional. Also on record: scale not given: the % may be the effect or the level left. A digest of the protocol: (§2)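 HeLa cells were treated for 24 or 48 h with compound or vehicle (0.1% DMSO). DNA was stained with Hoechst 33258 and mitotic cells were counted to give the mitotic index.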

Experiment [9] deals with HeLa. The experiment can be described thus: Induction of apoptosis in human HeLa cells assessed as apoptotic cells at 700 nM after 10 hrs by annexin V-FITC/propidium iodide staining-based FACS analysis. Type of experiment: functional. An outline of the steps:
(§3)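 HeLa cells were exposed for 10 or 24 h, then stained with annexin V and propidium iodide using an apoptosis kit. Apoptotic cells were quantified by FACS. Compounds were dissolved in DMSO.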
In general terms: Flow cytometry measures light scatter and fluorescence of single cells or particles in a stream.

The subject of experiment [10] is HeLa. The experiment is described as follows: Inhibition of mitosis in human HeLa cells assessed as mitotic index at 300 nM after 24 hrs by Hoechst 33258 DNA staining assay (reference value: 4 +/- 0.3 %). Type of experiment: functional. Also on record: scale not given: the % may be the effect or the level left. A digest of the protocol: as §2
In experiment [11] the test system is HeLa. The experiment is described as follows: Inhibition of mitosis in human HeLa cells after 24 hrs by Hoechst 33258 DNA staining assay. Type of experiment: functional, cell-based. An outline of the steps:
as §2

Experiment [12] deals with HeLa. The experiment can be described thus: Inhibition of mitosis in human HeLa cells assessed as mitotic index at 200 nM after 24 hrs by Hoechst 33258 DNA staining assay (reference value: 4 +/- 0.3 %). Type of experiment: functional. More on the design: scale not given: the % may be the effect or the level left. A digest of the protocol:
as §2

Experiment [13] has as its system HeLa. The experiment is described as follows: Induction of apoptosis in human HeLa cells assessed as apoptotic cells at 700 nM after 24 hrs by annexin V-FITC/propidium iodide staining-based FACS analysis. Type of experiment: functional. A digest of the protocol:
as §3

Experiment [14] relates to HeLa. The experiment is described as follows: Inhibition of mitosis in human HeLa cells assessed as mitotic index at 300 nM after 48 hrs by Hoechst 33258 DNA staining assay (reference value: 4 +/- 0.2 %). Type of experiment: functional. More on the design: scale not given: the % may be the effect or the level left. A digest of the protocol: as §2
Experiment [15] relates to HeLa. The experiment can be described thus: Inhibition of mitosis in human HeLa cells assessed as mitotic index at 100 nM after 48 hrs by Hoechst 33258 DNA staining assay (reference value: 4 +/- 0.2 %). More on the design: scale not given: the % may be the effect or the level left. Type of experiment: functional. An outline of the steps:
as §2

For experiment [16], the system named is HeLa. The experiment can be described thus: Inhibition of mitosis in human HeLa cells assessed as mitotic index at 100 nM after 24 hrs by Hoechst 33258 DNA staining assay (reference value: 4 +/- 0.3 %). Type of experiment: functional. More on the design: scale not given: the % may be the effect or the level left. An outline of the steps:
as §2

Where a SMILES comes first, the peptide text is derived from it. [ ]: non-standard residue; d: D form. The star is where a group is joined. X1 = COC1=CC(=O)N(C(=O)[C@@H](O*)C(C)C)[C@H]1Cc1ccccc1; NMe2Val = CC(C)[C@@H](C(=O)*)N(C)C; NMeV = CN[C@H](C(=O)O)C(C)C

In the case of `CC[C@]1(O)C[C@@H]2CN(CCc3c([nH]c4ccccc34)[C@@](C(=O)OC)(c3cc4c(cc3OC)N(C)[C@H]3[C@@](O)(C(=O)OC)[C@H](OC(C)=O)[C@]5(CC)C=CCN6CC[C@]43[C@@H]65)C2)C1` [VINBLASTINE], in [1], the IC50 (commonly the concentration that inhibits the measured activity by half) amounted to 1500 nM. In addition, the inhibition (as a rule, the share of the control response that was lost under treatment) in the experiment filed under Capra hircus [2] was found to be 50%. Besides, the Activity with HeLa [3] was 2.3 nM.

As for `CC[C@H](C)[C@@H]([C@@H](CC(=O)N1CCC[C@H]1[C@H](OC)[C@@H](C)C(=O)N[C@@H](Cc1ccccc1)c1nccs1)OC)N(C)C(=O)[C@@H](NC(=O)[C@H](C(C)C)N(C)C)C(C)C` [DOLASTATIN-10], in experiment [1], the IC50 came out at 1200 nM.

The compound `CC[C@H](C)[C@@H]([C@H](CC(=O)NC[C@H]1O[C@H](C(=O)N[C@@H](Cc2ccccc2)c2nccs2)[C@@H](OC)[C@@H]1OC)OC)N(C)C(=O)[C@@H](NC(=O)[C@@H](NC)C(C)C)C(C)C` came in with an inhibition in the experiment filed under Capra hircus [4] of 10%. In the experiment with HeLa [5], 9.9 nM corresponded to half-maximal inhibition (IC50).

`CC[C@H](C)[C@@H](/C=C/C(=O)NC[C@H]1O[C@@H](C(=O)N[C@@H](Cc2ccccc2)C2=NCCS2)[C@@H](OC)[C@@H]1OC)N(C)C(=O)[C@@H](NC(=O)[C@@H](NC)C(C)C)C(C)C`: the inhibition in the experiment filed under Capra hircus [4] was determined as 19%. This compound came in with a half-maximal inhibitory concentration (IC50) with HeLa [5] of 8.7 nM.

Turning to `CC[C@H](C)[C@@H]([C@H](O)CC(=O)NC[C@H]1O[C@@H](C(=O)NCc2ccccc2)[C@@H](OC)[C@@H]1OC)N(C)C(=O)[C@@H](NC(=O)[C@@H](NC)C(C)C)C(C)C`, the midpoint of inhibition with HeLa [5], the IC50, lay at 16 nM.

Turning to `CC[C@]12C=CCN3CC[C@@]4(c5cc([C@@]6(C(=O)OC)C[C@@H]7C[C@@H](C(C)(F)F)CN(Cc8c6[nH]c6ccccc86)C7)c(OC)cc5N(C)[C@H]4[C@@](O)(C(=O)OC)[C@@H]1OC(C)=O)[C@@H]32` [VINFLUNINE], the Activity with SK-N-SH [6] was determined as 50%; with SK-N-SH [7], 70%.

As to `CC[C@H](C)[C@@H]([C@H](O)CC(=O)NC[C@H]1O[C@H](C(=O)NCc2ccccc2)[C@@H](OC)[C@@H]1OC)N(C)C(=O)[C@@H](NC(=O)[C@@H](NC)C(C)C)C(C)C`, inhibition with HeLa [5] was half-maximal at 12 nM (IC50).

As for `CC[C@H](C)[C@@H]([C@@H](CC(=O)NC[C@H]1O[C@@H](C(=O)NCCc2ccccc2)[C@@H](OC)[C@@H]1OC)OC)N(C)C(=O)[C@@H](NC(=O)[C@@H](NC)C(C)C)C(C)C`, half-maximal inhibition with HeLa [5] (IC50) required 15 nM.

`CC[C@H](C)[C@@H]([C@H](CC(=O)NC[C@H]1O[C@H](C(=O)N[C@@H](Cc2ccccc2)c2nccs2)[C@@H](OC)[C@@H]1OC)OC)N(C)C(=O)[C@@H](NC(=O)[C@H](C(C)C)N(C)C)C(C)C`: inhibition in the experiment on HeLa [5] was half-maximal at 16 nM (IC50).

In [1], `CO[C@@H](/C(C)=C/C=C/C(C)=C/c1coc(C)n1)[C@@H](C)[C@@H]1C[C@H](O)[C@@]2(C)O[C@@H]2/C=C/[C@@H](C)[C@H]2C[C@H](CC(=O)O2)C[C@@H]2O[C@H]2C(=O)O1` [RHIZOXIN] showed an IC50 of 6800 nM.

For the compound `COC(=O)Nc1nc2cc(C(=O)c3cccs3)ccc2[nH]1` [NOCODAZOLE], the Activity in the experiment with HeLa [8] came out at 13%; with HeLa [9] it was 14.7%; with HeLa [10], 36%; in the experiment on HeLa [12], 28%; with HeLa [13] it was 50.5%; in the experiment on HeLa [14], 11%. For the same compound, the results for the Activity in the experiment with HeLa [15] and in the experiment on HeLa [16] were 14% and 22%, respectively. In the experiment with HeLa [11], the inhibition result is “Dose-dependent effect”. In the experiment with HeLa [5], the IC50 was 178 nM.

Compound `CC[C@H](C)[C@@H](/C=C/C(=O)NC[C@H]1O[C@@H](C(=O)N[C@@H](Cc2ccccc2)C2=NCCS2)[C@@H](OC)[C@@H]1OC)N(C)C(=O)[C@@H](NC(=O)[C@H](C(C)C)N(C)C)C(C)C` registered an inhibition in the experiment filed under Capra hircus [4] of 21%. This compound also displayed an IC50 with HeLa [5] of 8.8 nM.

As to `COc1cc2c(c(OC)c1OC)-c1ccc(OC)c(=O)cc1[C@@H](NC(C)=O)CC2` [COLCHICINE], in the experiment on HeLa [3], the Activity came to 17.8 nM.

As to `COC1=CC(=O)N(C(=O)[C@@H](OC(=O)[C@@H]2CCCN2C(=O)[C@@H]2CCCN2C(=O)[C@H](C(C)C)N(C)C(=O)[C@@H](NC(=O)[C@H](C(C)C)N(C)C)C(C)C)C(C)C)[C@H]1Cc1ccccc1` [DOLASTATIN 15] (NMe2Val-V[NMeV]PP-X1), in experiment [1], half-maximal inhibition (IC50) was put at 23000 nM.
